From ChEMBL document CHEMBL3425456, “Boronic acid-containing CXCR1/2 antagonists: Optimization of metabolic stability, in vivo evaluation, and a proposed receptor binding model” (Bioorg Med Chem Lett, 2015)
Calls of active or inactive are those of the source. The rule behind the calls is not given here.

Legend:
[1] = molecular target: T1, Interleukin-8 receptors, CXCR1/CXCR2 (Homo sapiens, UniProt P25025+P25024); test: Antagonist activity at CXCR1/CXCR2 in human PMN cells assessed as inhibition of GROalpha-mediated intracellular calcium release; assay type: functional, cell-based
T1 sequence (P25025 whole entry): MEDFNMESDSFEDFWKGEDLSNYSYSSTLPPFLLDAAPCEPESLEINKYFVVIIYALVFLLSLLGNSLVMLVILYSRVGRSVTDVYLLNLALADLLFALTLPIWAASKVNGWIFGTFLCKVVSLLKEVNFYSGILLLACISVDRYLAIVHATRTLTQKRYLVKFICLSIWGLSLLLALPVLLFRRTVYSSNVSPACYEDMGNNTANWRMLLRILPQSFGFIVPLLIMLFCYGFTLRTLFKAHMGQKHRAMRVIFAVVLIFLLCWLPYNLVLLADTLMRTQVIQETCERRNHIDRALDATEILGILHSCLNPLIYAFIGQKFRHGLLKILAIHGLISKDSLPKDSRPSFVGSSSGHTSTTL
T1 sequence (P25024 whole entry): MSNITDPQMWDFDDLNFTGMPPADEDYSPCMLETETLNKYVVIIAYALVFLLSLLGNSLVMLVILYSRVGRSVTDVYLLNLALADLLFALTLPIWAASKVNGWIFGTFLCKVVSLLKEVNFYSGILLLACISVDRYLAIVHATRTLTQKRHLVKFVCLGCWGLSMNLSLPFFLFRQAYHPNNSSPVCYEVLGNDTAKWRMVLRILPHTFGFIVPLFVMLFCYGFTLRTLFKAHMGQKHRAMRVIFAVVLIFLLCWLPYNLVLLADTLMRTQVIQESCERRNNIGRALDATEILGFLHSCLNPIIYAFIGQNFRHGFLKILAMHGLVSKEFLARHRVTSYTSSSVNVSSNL

[2] = molecular target: T2, C-X-C chemokine receptor type 2 (Homo sapiens, UniProt P25025); test: Inhibition of CXCR2 (unknown origin) expressed in PathHunter celline by beta-arrestin assay
T2 sequence (P25025 whole entry): T1 sequence (P25025 whole entry)

[3] = tested on: Rattus norvegicus; test: AUC in rat at 1 mg/kg, po by LC-MS/MS analysis; assay type: ADME, organism-based, Plasma; design: dose 1 mg/kg, route oral; conditions: in vivo, BLD = below limit of detection
How it was run: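 Rats were dosed at 1 mg/kg by oral gavage. Plasma levels were measured by LC-MS/MS against a concurrently run calibration curve of compound spiked into rat plasma.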

[4] = tested on: Liver microsome; test: Metabolic stability in rat liver microsomes assessed as compound remaining at 1 uM after 60 mins by LC-MS analysis; assay type: ADME; conditions: 1 h
How it was run: (§1)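 Compound at 1 µM was incubated with rat or monkey liver microsomes for 60 min at 37°C. Samples taken at 0 and 60 min were analysed by LC-MS for % parent remaining.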

[5] = molecular target: T2, C-X-C chemokine receptor type 2; test: Inhibition of CXCR2 (unknown origin) transfected with RBL cells; assay type: cell-based
How it was run: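 RBL cells stably transfected with CXCR2 were used to measure antagonist activity at the receptor.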

[6] = tested on: Rattus norvegicus; test: AUC in rat at 1 mg/kg, iv by LC-MS/MS analysis; assay type: ADME, organism-based, Plasma; design: dose 1 mg/kg, route intravenous; conditions: in vivo
How it was run: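 Rats were dosed intravenously at 1 mg/kg. Plasma levels were measured by LC-MS/MS against a calibration curve of compound spiked into rat plasma and run alongside the samples. AUC was taken from the plasma concentration vs. time curve.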

[7] = molecular target: T3, C-X-C chemokine receptor type 1 (Homo sapiens, UniProt P25024); test: Inhibition of CXCR1 (unknown origin) transfected with RBL cells; assay type: cell-based
T3 sequence (P25024 whole entry): T1 sequence (P25024 whole entry)

[8] = Metabolic stability in monkey liver microsomes assessed as compound remaining at 1 uM after 60 mins by LC-MS analysis; assay type: ADME, Macaca mulatta; conditions: rhesus monkey, 1 h; how it was run: as §1
[9] = tested on: Rattus norvegicus; test: Inhibition of neutrophil influx in ozone Sprague-Dawley rat model of pulmonary inflammation assessed as decrease in PMN influx into lungs at 1 mg/kg, iv after 24 hrs; assay type: functional, organism-based; design: dose 1 mg/kg
How it was run: (§2)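 Sprague-Dawley rats, n = 4 per group, were dosed iv at 1 mg/kg (or vehicle) at t = 0, 5 and 9 h. They were exposed to air or 1 ppm ozone for 4 h and sacrificed at 24 h for bronchoalveolar lavage. BALF cells were Wright-Giemsa stained and counted (PMNs, macrophages). BALF protein was measured by Bradford assay as lung leakage.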

[10] = tested on: Rattus norvegicus; test: Inhibition of lung leakage in ozone Sprague-Dawley rat model of pulmonary inflammation at 1 mg/kg, iv after 24 hrs; assay type: functional, organism-based; design: dose 1 mg/kg; how it was run: as §2
[11] = tested on: Rattus norvegicus; test: Inhibition of macrophage influx in ozone Sprague-Dawley rat model of pulmonary inflammation at 1 mg/kg, iv after 24 hrs; assay type: functional, organism-based; design: dose 1 mg/kg; how it was run: as §2

O=C(Nc1ccc(F)cc1)c1ccc(SCc2cc(F)ccc2B(O)O)nc1
IC50 [1]: 0.052 µM

COc1ccc(B(O)O)c(CSc2ccc(C(=O)Nc3ccc(F)cc3)cn2)c1
IC50 [1]: 0.08 µM

O=C(Nc1ccc(F)cc1)c1ccc(SCc2cccc(B(O)O)c2)nc1
IC50 [1]: 1.22 µM

O=C(Nc1ccc(F)cc1)c1ccc(SCc2cc3c(cc2B(O)O)OCO3)nc1
IC50 [1]: > 10 µM

O=C(Nc1ccc(F)cc1)c1ccc(SCc2ccc(B(O)O)cc2)nc1
IC50 [1]: 0.09 µM

COc1cc(CSc2ccc(C(=O)Nc3ccc(F)cc3)cn2)c(B(O)O)cc1OC
IC50 [1]: > 10 µM

O=C(Nc1ccc(F)cc1)c1ccc(SCc2ccccc2B(O)O)nc1
IC50 [1]: 0.038 µM
IC50 [2]: 0.73 µM
AUC [3]: BLD
Stability [4]: 37%
IC50 [5]: 0.356 µM
AUC [6]: 0.39 µM·h
IC50 [7]: 0.903 µM
Stability [8]: 25%

O=C(Nc1ccc(F)cc1)c1ccc(SCCc2ccccc2B(O)O)nc1
IC50 [1]: 0.387 µM

O=C(Nc1ccc(F)cc1)c1ccc(SCc2cc(OC(F)(F)F)ccc2B(O)O)nc1
inhibition [9]: Active
AUC [3]: BLD
Stability [4]: 92%
inhibition [10]: Active
inhibition [11]: Active
AUC [6]: 5.4 µM·h
Stability [8]: 95%

O=C(Nc1ccc(F)cc1)c1ccc(SCCCCB(O)O)nc1
IC50 [1]: 0.689 µM
